# “And” between values parts separate entries of the source, which are not always exact repeats. Identical values can stand only once.
# Test system: Fibroblast
# Assay: Multiplex assay against human fibroblast
# Assay type: toxicity, cell-based
# How it was run: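 On a CQ1 microscope at 37°C and 5% CO2, live cells were imaged after compound addition. They had been stained at seeding with Hoechst33342, BioTracker Green Microtubule Cytoskeleton Dye, MitoTracker Red and Annexin V Alexa Fluor 680. CellPathfinder machine-learning gating assigned cells to Hoechst high-intensity objects or normal cells, normal cells to healthy, pyknosed or fragmented nuclei, and pyknosed cells to mitotic or apoptotic. Tubulin, mitochondrial-mass and membrane-permeability phenotypes are per cents of healthy-nucleus cells.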
# [1] = 12 h, 1 µM, compound concentration 1 uM
# [2] = 12 h, 10 µM, compound concentration 10 uM
# [3] = 24 h, 1 µM, compound concentration 1 uM
# [4] = 24 h, 10 µM, compound concentration 10 uM
# [5] = 48 h, 1 µM, compound concentration 1 uM
# [6] = 48 h, 10 µM, compound concentration 10 uM
compound,measurement,setting,value
CC[C@H](Nc1ncnc2[nH]cnc12)c1nc2cccc(F)c2c(=O)n1-c1ccccc1 [IDELALISIB],Population Apoptotic (%),[1],12.5% and 30.56%
same,Population Fragmented Nuclei (%),[1],8.54% and 3.76%
same,Population Healthy Nuclei (%),[1],58.94% and 76.88%
same,Population Hoechst High Intensity Objects (%),[1],7.17% and 0%
same,Population Membrane Permeable-Phenotype (%),[1],3.45% and 2.8%
same,Population Mitochondria Different-Phenotype (%),[1],10.34% and 11.89%
same,Population Mitotic Cells (%),[1],87.5% and 69.44%
same,Population Normal (%),[1],92.83% and 100%
same,Population Pyknosed Nuclei (%),[1],32.52% and 19.35%
same,Population Tubulin-Different-Phenotype (%),[1],22.76% and 24.48%
same,Total Cell Count,[1],265 and 186
same,Population Apoptotic (%),[2],7.84% and 18.6%
same,Population Fragmented Nuclei (%),[2],13.24% and 8.44%
same,Population Healthy Nuclei (%),[2],63.47% and 72.44%
same,Population Hoechst High Intensity Objects (%),[2],0%
same,Population Membrane Permeable-Phenotype (%),[2],11.51% and 11.04%
same,Population Mitochondria Different-Phenotype (%),[2],16.55% and 16.56%
same,Population Mitotic Cells (%),[2],92.16% and 81.4%
same,Population Normal (%),[2],100%
same,Population Pyknosed Nuclei (%),[2],23.29% and 19.11%
same,Population Tubulin-Different-Phenotype (%),[2],53.24% and 61.96%
same,Total Cell Count,[2],219 and 225
same,Population Apoptotic (%),[3],12.5% and 29.41%
same,Population Fragmented Nuclei (%),[3],8.53% and 9.31%
same,Population Healthy Nuclei (%),[3],69.77% and 82.35%
same,Population Hoechst High Intensity Objects (%),[3],5.84% and 0%
same,Population Membrane Permeable-Phenotype (%),[3],6.11% and 1.79%
same,Population Mitochondria Different-Phenotype (%),[3],3.89% and 7.14%
same,Population Mitotic Cells (%),[3],87.5% and 70.59%
same,Population Normal (%),[3],94.16% and 100%
same,Population Pyknosed Nuclei (%),[3],21.71% and 8.33%
same,Population Tubulin-Different-Phenotype (%),[3],16.67% and 20.24%
same,Total Cell Count,[3],274 and 204
same,Population Apoptotic (%),[4],8.33% and 21.88%
same,Population Fragmented Nuclei (%),[4],9.91% and 5.37%
same,Population Healthy Nuclei (%),[4],73.87% and 79.02%
same,Population Hoechst High Intensity Objects (%),[4],0%
same,Population Membrane Permeable-Phenotype (%),[4],9.15% and 6.79%
same,Population Mitochondria Different-Phenotype (%),[4],15.24% and 12.35%
same,Population Mitotic Cells (%),[4],91.67% and 78.12%
same,Population Normal (%),[4],100%
same,Population Pyknosed Nuclei (%),[4],16.22% and 15.61%
same,Population Tubulin-Different-Phenotype (%),[4],46.95% and 64.2%
same,Total Cell Count,[4],222 and 205
same,Population Apoptotic (%),[5],40.74% and 37.5%
same,Population Fragmented Nuclei (%),[5],8.52% and 5.13%
same,Population Healthy Nuclei (%),[5],81.48% and 90.77%
same,Population Hoechst High Intensity Objects (%),[5],7.22% and 0%
same,Population Membrane Permeable-Phenotype (%),[5],1.36% and 3.39%
same,Population Mitochondria Different-Phenotype (%),[5],11.36% and 3.39%
same,Population Mitotic Cells (%),[5],59.26% and 62.5%
same,Population Normal (%),[5],92.78% and 100%
same,Population Pyknosed Nuclei (%),[5],10% and 4.1%
same,Population Tubulin-Different-Phenotype (%),[5],9.09% and 16.95%
same,Total Cell Count,[5],291 and 195
same,Population Apoptotic (%),[6],25% and 23.81%
same,Population Fragmented Nuclei (%),[6],12.65% and 4.81%
same,Population Healthy Nuclei (%),[6],82.45% and 85.1%
same,Population Hoechst High Intensity Objects (%),[6],0%
same,Population Membrane Permeable-Phenotype (%),[6],3.96% and 10.73%
same,Population Mitochondria Different-Phenotype (%),[6],11.39% and 11.3%
same,Population Mitotic Cells (%),[6],75% and 76.19%
same,Population Normal (%),[6],100%
same,Population Pyknosed Nuclei (%),[6],4.9% and 10.1%
same,Population Tubulin-Different-Phenotype (%),[6],30.2% and 57.06%
same,Total Cell Count,[6],245 and 208

# Source: ChEMBL document CHEMBL5724801, “EUbOPEN Chemogenomics Library - Multiplex” (2024)
